From ChEMBL document CHEMBL5329164, “Design, synthesis, and evaluation of BTK-targeting PROTACs with optimized bioavailability in vitro and in vivo” (RSC Med Chem, 2023)
Each block holds one molecule with its values, some of them ahead of it. The source made the active and inactive calls. No cut-off for these calls is given here.

Experiments:
[1] = target: T1, Protein cereblon/Tyrosine-protein kinase BTK (Homo sapiens) (UniProt Q06187+Q96SW2); assay: PROTAC activity at CRBN/ BTK in human Ramos cells assessed as induction of BTK degradation at 500 nM incubated for 24 hrs by immunoblot analysis relative to control; type: cell-based
Procedure, shortened: (§1)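 Ramos cells in supplemented RPMI 1640 were plated at 3×10^5 cells/well and treated with compound for 24 h. Lysates in SDS sample buffer were heated at 100 °C for 15 min and run on 10% SDS-PAGE, then transferred to PVDF. Membranes were probed overnight at 4 °C for BTK, GSPT1 and β-actin.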

[2] = Apparent permeability across apical to basal side in MDCK-II cells at 10 uM measured for 120 mins by LC-MS/MS analysis; type: ADME, cell-based, Canis lupus familiaris; conditions: dog
Procedure, shortened: (§2)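 MDCK monolayers were grown on Transwell inserts (5 x 10^4 cells/cm²) and used at day 5. Compound at 10 μM in HBSS with 10 mM Hepes, pH 7.40, was dosed apically or basolaterally and incubated at 37±1 °C. Lucifer yellow passage below 1% confirmed monolayer integrity.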

[3] = Apparent permeability across apical to basal side in MDCK-II cells assessed as compound recovery at 10 uM measured for 120 mins by LC-MS/MS analysis; type: ADME, cell-based, Canis lupus familiaris; conditions: dog, read-out: Drug recovery
Procedure, shortened: as §2, with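 “°C. Receiver and donor samples were taken at 120 min and quantified by LC-MS/MS against an internal standard.” for “°C.”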

[4] = Apparent permeability across basal to apical side in MDCK-II cells at 10 uM measured for 120 mins by LC-MS/MS analysis; type: ADME, cell-based, Canis lupus familiaris; conditions: dog; procedure, shortened: as §2
[5] = Apparent permeability across basal to apical side in MDCK-II cells assessed as compound recovery at 10 uM measured for 120 mins by LC-MS/MS analysis; type: ADME, cell-based, Canis lupus familiaris; conditions: dog, read-out: Drug recovery
Procedure, shortened: as §2, with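 “°C. Receiver and donor samples were taken at 120 min and quantified by LC-MS/MS against an internal standard.” for “°C.”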

[6] = Oral bioavailability in BALB/c mouse at 5 mg/kg measured for 24 hrs by LCMS analysis; type: ADME, organism-based; conditions: in vivo
Procedure, shortened: (§3)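 Male Balb/c mice, 9 per group, dosed intragastrically at 5 mg/kg; the same compounds were also given iv at 2 mg/kg. Blood was drawn into EDTA-K2 tubes at 0.25, 0.5, 1, 2, 4, 6, 8 and 24 h. Plasma proteins were precipitated with acetonitrile containing tolbutamide. Quantification was by LC-MS on a C18 column with a formic acid water/acetonitrile gradient.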

[7] = Half life in BALB/c mouse at 2 mg/kg, iv measured for 24 hrs by LCMS analysis; type: ADME, organism-based; conditions: in vivo
Procedure, shortened: (§4)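 Male Balb/c mice, 9 per group, dosed intravenously at 2 mg/kg. Blood was drawn into EDTA-K2 tubes at 0.083, 0.25, 0.5, 1, 2, 4, 6, 8 and 24 h. Plasma was separated by centrifugation at 2000 g for 10 min and precipitated with acetonitrile containing tolbutamide internal standard. Analysis was by LC-MS on a polar C18 column with a water/acetonitrile 0.1% formic acid gradient.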

[8] = Stability in monkey liver microsomes assessed as half life at 1 uM preincubated for 10 mins followed by reaction initiation measured upto 60 mins in presence of NADPH; type: ADME, Macaca mulatta, Microsome; conditions: rhesus monkey, time < 70 min
Procedure, shortened: (§5)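 Compound at 1 μM final was incubated with 0.5 mg/mL mouse, rat, dog, monkey or human liver microsomes in 100 mM PBS, pH 7.4, with 1 mM NADPH at 37 °C after a 10 min preincubation. Reactions were stopped at 0, 5, 15, 30 and 60 min with ice-cold acetonitrile containing tolbutamide. Supernatants were taken for bioanalysis.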

[9] = Stability in human liver microsomes assessed as half life at 1 uM preincubated for 10 mins followed by reaction initiation measured upto 60 mins in presence of NADPH; type: ADME, Microsome; conditions: time < 70 min; procedure, shortened: as §5
[10] = Solubility in DMSO:Cremophor EL:1xPBS mixture at 10 mg/ml incubated for 7 days; type: physicochemical; conditions: 168 h, time 7 day
[11] = Tmax in BALB/c mouse at 5 mg/kg, po measured for 24 hrs by LCMS analysis; type: ADME, organism-based; conditions: in vivo; procedure, shortened: as §3
[12] = Stability in rat liver microsomes assessed as intrinsic clearance measured per mg protein at 1 uM preincubated for 10 mins followed by reaction initiation measured upto 60 mins in presence of NADPH; type: ADME, Microsome; conditions: time < 70 min, read-out: CLH; procedure, shortened: as §5
[13] = Stability in rat liver microsomes assessed as half life at 1 uM preincubated for 10 mins followed by reaction initiation measured upto 60 mins in presence of NADPH; type: ADME, Microsome; conditions: time < 70 min; procedure, shortened: as §5
[14] = Half life in BALB/c mouse at 5 mg/kg, po measured for 24 hrs by LCMS analysis; type: ADME, organism-based; conditions: in vivo; procedure, shortened: as §3
[15] = Solubility in DMSO:Cremophor EL:1xPBS mixture at 10 mg/ml; type: physicochemical
[16] = Stability in dog liver microsomes assessed as half life at 1 uM preincubated for 10 mins followed by reaction initiation measured upto 60 mins in presence of NADPH; type: ADME, Canis lupus familiaris, Microsome; conditions: time < 70 min; procedure, shortened: as §5
[17] = target: T1, Protein cereblon/Tyrosine-protein kinase BTK (Homo sapiens); assay: PROTAC activity at CRBN/ BTK in human DOHH-2 cells assessed as induction of BTK degradation at 1.2 to 300 nM incubated for 24 hrs by immunoblot analysis; type: cell-based; conditions: dose 1.2-300 nM
Procedure, shortened: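 DOHH2 cells were grown in RPMI 1640 with 10% FBS, 1% penicillin-streptomycin, 1% nonessential amino acids and 50 µM 2-mercaptoethanol at 37 °C under 5% CO₂. Cells were treated with compound at various concentrations, lysed in SDS buffer and separated on 10% SDS-PAGE. Blots were transferred to PVDF and probed for BTK, with β-actin as loading control.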

[18] = Stability in human liver microsomes assessed as intrinsic clearance measured per mg protein at 1 uM preincubated for 10 mins followed by reaction initiation measured upto 60 mins in presence of NADPH; type: ADME, Microsome; conditions: time < 70 min, read-out: CLH; procedure, shortened: as §5
[19] = Stability in mouse liver microsomes assessed as half life at 1 uM preincubated for 10 mins followed by reaction initiation measured upto 60 mins in presence of NADPH; type: ADME, Microsome; conditions: time < 70 min; procedure, shortened: as §5
[20] = target: T1, Protein cereblon/Tyrosine-protein kinase BTK (Homo sapiens); assay: PROTAC activity at CRBN/ BTK in human Ramos cells assessed as induction of BTK degradation at 30 nM incubated for 24 hrs by immunoblot analysis; type: cell-based; procedure, shortened: as §1
[21] = Stability in mouse liver microsomes assessed as intrinsic clearance measured per mg protein at 1 uM preincubated for 10 mins followed by reaction initiation measured upto 60 mins in presence of NADPH; type: ADME, Microsome; conditions: time < 70 min, read-out: CLH; procedure, shortened: as §5
[22] = Stability in dog liver microsomes assessed as intrinsic clearance measured per mg protein at 1 uM preincubated for 10 mins followed by reaction initiation measured upto 60 mins in presence of NADPH; type: ADME, Canis lupus familiaris, Microsome; conditions: time < 70 min, read-out: CLH; procedure, shortened: as §5
[23] = AUClast in BALB/c mouse at 2 mg/kg, iv measured for 24 hrs by LCMS analysis; type: ADME, organism-based; set-up: time 24 hrs, dose 2 mg/kg, route iv; conditions: in vivo; procedure, shortened: as §4
[24] = Apparent volume of distribution in BALB/c mouse at 2 mg/kg, iv measured for 24 hrs by LCMS analysis; type: ADME, organism-based; conditions: in vivo, read-out: Vz; procedure, shortened: as §4
[25] = Clearance in BALB/c mouse at 2 mg/kg, iv measured for 24 hrs by LCMS analysis; type: ADME, organism-based; conditions: in vivo; procedure, shortened: as §4
[26] = target: T1, Protein cereblon/Tyrosine-protein kinase BTK (Homo sapiens); assay: PROTAC activity at CRBN/ BTK in human Ramos cells assessed as induction of BTK degradation at 100 nM incubated for 24 hrs by immunoblot analysis relative to control; type: cell-based; procedure, shortened: as §1
[27] = AUClast in BALB/c mouse at 5 mg/kg, po measured for 24 hrs by LCMS analysis; type: ADME, organism-based; set-up: dose 5 mg/kg, time 24 hrs, route po; conditions: in vivo; procedure, shortened: as §3
[28] = Cmax in BALB/c mouse at 5 mg/kg, po measured for 24 hrs by LCMS analysis; type: ADME, organism-based; set-up: dose 5 mg/kg, time 24 hrs, route po; conditions: in vivo; procedure, shortened: as §3
[29] = Stability in monkey liver microsomes assessed as intrinsic clearance measured per mg protein at 1 uM preincubated for 10 mins followed by reaction initiation measured upto 60 mins in presence of NADPH; type: ADME, Macaca mulatta, Microsome; conditions: rhesus monkey, time < 70 min, read-out: CLH; procedure, shortened: as §5

T1 sequence (Q06187 2-659 limits assumed): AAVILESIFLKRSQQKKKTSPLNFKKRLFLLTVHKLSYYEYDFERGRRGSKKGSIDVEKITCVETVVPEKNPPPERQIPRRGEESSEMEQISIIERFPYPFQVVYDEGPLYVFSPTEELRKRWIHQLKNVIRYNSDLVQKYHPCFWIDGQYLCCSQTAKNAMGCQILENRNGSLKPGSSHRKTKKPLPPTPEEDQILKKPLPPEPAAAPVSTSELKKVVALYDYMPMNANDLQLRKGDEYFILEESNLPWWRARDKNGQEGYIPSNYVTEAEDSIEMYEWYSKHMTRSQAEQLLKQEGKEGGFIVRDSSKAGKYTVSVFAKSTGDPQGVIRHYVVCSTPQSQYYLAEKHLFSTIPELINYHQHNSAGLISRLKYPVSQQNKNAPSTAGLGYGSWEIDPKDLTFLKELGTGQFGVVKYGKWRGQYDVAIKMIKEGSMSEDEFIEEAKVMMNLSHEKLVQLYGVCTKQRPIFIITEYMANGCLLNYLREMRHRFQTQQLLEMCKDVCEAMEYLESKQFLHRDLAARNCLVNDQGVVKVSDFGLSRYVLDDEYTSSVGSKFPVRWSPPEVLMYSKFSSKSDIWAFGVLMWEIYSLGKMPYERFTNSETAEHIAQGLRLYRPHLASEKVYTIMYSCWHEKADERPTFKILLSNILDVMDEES
T1 sequence (Q96SW2 whole entry partner): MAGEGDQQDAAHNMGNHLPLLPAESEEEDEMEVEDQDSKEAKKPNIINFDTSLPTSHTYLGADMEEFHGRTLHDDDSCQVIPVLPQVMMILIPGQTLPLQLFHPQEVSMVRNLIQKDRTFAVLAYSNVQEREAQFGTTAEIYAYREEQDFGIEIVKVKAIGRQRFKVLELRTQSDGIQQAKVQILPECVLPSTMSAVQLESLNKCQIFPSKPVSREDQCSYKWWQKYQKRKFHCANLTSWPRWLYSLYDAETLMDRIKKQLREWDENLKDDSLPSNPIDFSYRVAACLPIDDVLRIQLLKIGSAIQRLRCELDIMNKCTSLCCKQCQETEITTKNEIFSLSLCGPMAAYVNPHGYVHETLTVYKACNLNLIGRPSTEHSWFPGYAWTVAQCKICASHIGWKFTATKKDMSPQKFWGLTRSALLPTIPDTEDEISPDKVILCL

Activity [1]: 100%
SMILES: Nc1ncnc2c1c(-c1ccc(Oc3ccccc3)cc1)nn2[C@@H]1CCCN(C(=O)Nc2ccc3c(c2)C(=O)N(C2CCC(=O)NC2=O)C3=O)C1 (some centres undefined)

Papp A→B at 2 h, 10 µM [2]: 21.1 ×10⁻⁶ cm/s
recovery at 2 h, 10 µM [3]: 97.1%
Papp B→A at 2 h, 10 µM [4]: 11.3 ×10⁻⁶ cm/s
recovery at 2 h, 10 µM [5]: 95.9%
SMILES: COCCc1ccc(OCC(O)CNC(C)C)cc1 (centres undefined) [METOPROLOL]

bioavailability [6]: 4.78%
half-life [7]: 58.8 min
half-life at 1 µM [8]: 307 min
half-life at 1 µM [9]: 141 min
Papp A→B at 2 h, 10 µM [2]: 0.016 ×10⁻⁶ cm/s
solubility [10]: Soluble
Tmax [11]: 30 min
recovery at 2 h, 10 µM [3]: 111%
microsomal CLint at 1 µM [12]: 7.66 µL/min/mg
Papp B→A at 2 h, 10 µM [4]: 0.01 ×10⁻⁶ cm/s
half-life at 1 µM [13]: 181 min
half-life [14]: 31.2 min
solubility [15]: Soluble
half-life at 1 µM [16]: 254 min
Activity [17]: Active
microsomal CLint at 1 µM [18]: 9.83 µL/min/mg
half-life at 1 µM [19]: 136 min
Activity [20]: 20.7%
recovery at 2 h, 10 µM [5]: 116%
microsomal CLint at 1 µM [21]: 10.2 µL/min/mg
microsomal CLint at 1 µM [22]: 5.45 µL/min/mg
AUC(0-t) at 24 h [23]: 2810 ng·h/mL
Vd [24]: 0.998 L/kg
clearance [25]: 11.8 mL/min/kg
Activity [26]: 18.3%
AUC(0-t) at 24 h [27]: 336 ng·h/mL
Cmax [28]: 252 ng/mL
microsomal CLint at 1 µM [29]: 4.52 µL/min/mg
SMILES: Nc1ncnc2c1c(-c1ccc(Oc3ccccc3)cc1)nn2[C@@H]1CCCN(C(=O)c2ccc(CNc3ccc4c(c3)C(=O)N(C3CCC(=O)NC3=O)C4=O)cc2)C1 (some centres undefined)

solubility [10]: Insoluble
solubility [15]: Insoluble
Activity [17]: Active
Activity [26]: 28.5%
SMILES: Nc1ncnc2c1c(-c1ccc(Oc3ccccc3)cc1)nn2[C@@H]1CCCN(C(=O)c2cn(CCOCCOCCOCCCc3cccc4c3CN(C3CCC(=O)NC3=O)C4=O)nn2)C1 (some centres undefined)

bioavailability [6]: 0.51%
half-life [7]: 296 min
half-life at 1 µM [8]: 8.91 min
half-life at 1 µM [9]: 9.46 min
Papp A→B at 2 h, 10 µM [2]: 0.003 ×10⁻⁶ cm/s
Tmax [11]: 30 min
recovery at 2 h, 10 µM [3]: 98.5%
microsomal CLint at 1 µM [12]: 55.9 µL/min/mg
Papp B→A at 2 h, 10 µM [4]: 0.25 ×10⁻⁶ cm/s
half-life at 1 µM [13]: 24.8 min
half-life [14]: 87 min
half-life at 1 µM [16]: 28.5 min
microsomal CLint at 1 µM [18]: 147 µL/min/mg
half-life at 1 µM [19]: 13 min
recovery at 2 h, 10 µM [5]: 101%
microsomal CLint at 1 µM [21]: 107 µL/min/mg
microsomal CLint at 1 µM [22]: 48.7 µL/min/mg
AUC(0-t) at 24 h [23]: 8120 ng·h/mL
Vd [24]: 1.74 L/kg
clearance [25]: 4.08 mL/min/kg
AUC(0-t) at 24 h [27]: 103 ng·h/mL
Cmax [28]: 83.2 ng/mL
microsomal CLint at 1 µM [29]: 156 µL/min/mg
SMILES: Nc1ncnc2c1c(-c1ccc(Oc3ccccc3)cc1)nn2C1CCN(C(=O)Cc2ccc(Nc3ccc4c(c3)CN(C3CCC(=O)NC3=O)C4=O)cc2)CC1 (centres undefined)

recovery at 2 h, 10 µM [3]: 94.4%
recovery at 2 h, 10 µM [5]: 99.5%
SMILES: CC(C)NCC(O)COc1ccc(CC(N)=O)cc1 (centres undefined) [ATENOLOL]

solubility [10]: Insoluble
solubility [15]: Insoluble
SMILES: Nc1ncnc2c1c(-c1ccc(Oc3ccccc3)cc1)nn2C1CCN(C2CN(C3CN(c4ccc5c(c4)C(=O)N(C4CCC(=O)NC4=O)C5=O)C3)C2)CC1 (centres undefined)
